Data published in BindingDB's records for doi:10.1021/jm00080a008 (Merck Sharp and Dohme Research Laboratories, 1992).

Legend:
[1] = molecular target: T1, Myeloperoxidase (Homo sapiens, UniProt P05164); assay: ChEBML_223053
T1 sequence (P05164 whole entry): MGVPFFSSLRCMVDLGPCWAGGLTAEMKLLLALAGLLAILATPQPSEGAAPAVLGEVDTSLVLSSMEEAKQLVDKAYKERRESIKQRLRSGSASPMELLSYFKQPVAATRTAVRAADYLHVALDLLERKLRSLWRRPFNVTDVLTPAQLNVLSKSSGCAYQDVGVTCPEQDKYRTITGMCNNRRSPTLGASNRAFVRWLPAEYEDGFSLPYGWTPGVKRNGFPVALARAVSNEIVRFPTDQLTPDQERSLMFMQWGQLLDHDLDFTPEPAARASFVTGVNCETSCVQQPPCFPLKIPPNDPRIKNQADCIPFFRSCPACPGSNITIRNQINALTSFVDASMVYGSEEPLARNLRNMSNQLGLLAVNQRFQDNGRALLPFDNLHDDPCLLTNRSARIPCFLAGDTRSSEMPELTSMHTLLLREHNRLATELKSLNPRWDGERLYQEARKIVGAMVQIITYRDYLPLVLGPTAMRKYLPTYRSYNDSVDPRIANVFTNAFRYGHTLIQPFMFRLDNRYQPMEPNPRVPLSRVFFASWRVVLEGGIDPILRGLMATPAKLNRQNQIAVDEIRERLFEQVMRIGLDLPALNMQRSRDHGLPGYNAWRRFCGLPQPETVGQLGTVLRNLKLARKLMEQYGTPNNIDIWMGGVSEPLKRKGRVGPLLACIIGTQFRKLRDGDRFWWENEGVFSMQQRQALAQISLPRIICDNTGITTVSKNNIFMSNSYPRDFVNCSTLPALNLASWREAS
Description: (§1) Compound was tested for the induction of nonspecific myeloperoxidase (MPO) release

[2] = molecular target: T1, Myeloperoxidase; assay: as §1
Summary of the method: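 Freshly isolated human PMN (Ficoll-Hypaque, erythrocytes lysed with NH4Cl/EDTA/KHCO3), 4×10^5/mL in HBSS. Preincubated with compound or 1% aqueous DMSO 20 min at 37 °C, then cytochalasin B (5 μg/mL final) 5 min. Stimulated 5 min at 37 °C with C5a or fMLF, or no stimulus for nonspecific release. MPO read with dimethoxybenzidine/H2O2 at pH 6.0, azide-quenched at 2 min, A450. Duplicate or triplicate.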

Compound	EC50 [1] [µM]	EC50 [2] [µM]
Cc1cc(N)c2cc(NC(=O)Nc3ccc4nc(C)cc(N)c4c3)ccc2n1 [Aminoquinuride]	< 3	
Cc1cc(N)c2cc(NC(=O)/C=C/c3ccccc3Cl)ccc2n1 [MLS000737665]		< 3
